# Data published in ChEMBL document CHEMBL3352726, “Constrained bithiazoles: small molecule correctors of defective ΔF508-CFTR protein trafficking” (J Med Chem, 2014).
# Target: Cystic fibrosis transmembrane conductance regulator (Homo sapiens, UniProt P13569, F508DEL)
# Assay: Correction of defective trafficking of human deltaF508 mutant CFTR protein expressed in FRT epithelial cells coexpressing YFP-H148Q/I152L protein assessed as iodide influx for 16 to 20 hrs by fluorescence assay
# Format: cell-based, Epithelial cell
# Conditions: read-out: IC50 (the source's name)
# Outline: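 FRT cells stably coexpressing human ΔF508-CFTR and YFP-H148Q/I152L, grown 24 h at 37 °C (5% CO2), then exposed 16–20 h to compound at various concentrations; DMSO vehicle negative control and a bithiazole benzamide positive control. Washed, 20 min in PBS with forskolin 20 μM plus genistein 50 μM. YFP fluorescence (ex 500/em 535 nm) read 2 s baseline, then 12 s after iodide-substituted PBS addition. Influx rate came from exponential fit of final 11.5 s, extrapolated initial slope, normalized to background-subtracted initial fluorescence. EC50/Vmax came from four-parameter logistic fit.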
# Sequence of Cystic fibrosis transmembrane conductance regulator (P13569 as listed by the source): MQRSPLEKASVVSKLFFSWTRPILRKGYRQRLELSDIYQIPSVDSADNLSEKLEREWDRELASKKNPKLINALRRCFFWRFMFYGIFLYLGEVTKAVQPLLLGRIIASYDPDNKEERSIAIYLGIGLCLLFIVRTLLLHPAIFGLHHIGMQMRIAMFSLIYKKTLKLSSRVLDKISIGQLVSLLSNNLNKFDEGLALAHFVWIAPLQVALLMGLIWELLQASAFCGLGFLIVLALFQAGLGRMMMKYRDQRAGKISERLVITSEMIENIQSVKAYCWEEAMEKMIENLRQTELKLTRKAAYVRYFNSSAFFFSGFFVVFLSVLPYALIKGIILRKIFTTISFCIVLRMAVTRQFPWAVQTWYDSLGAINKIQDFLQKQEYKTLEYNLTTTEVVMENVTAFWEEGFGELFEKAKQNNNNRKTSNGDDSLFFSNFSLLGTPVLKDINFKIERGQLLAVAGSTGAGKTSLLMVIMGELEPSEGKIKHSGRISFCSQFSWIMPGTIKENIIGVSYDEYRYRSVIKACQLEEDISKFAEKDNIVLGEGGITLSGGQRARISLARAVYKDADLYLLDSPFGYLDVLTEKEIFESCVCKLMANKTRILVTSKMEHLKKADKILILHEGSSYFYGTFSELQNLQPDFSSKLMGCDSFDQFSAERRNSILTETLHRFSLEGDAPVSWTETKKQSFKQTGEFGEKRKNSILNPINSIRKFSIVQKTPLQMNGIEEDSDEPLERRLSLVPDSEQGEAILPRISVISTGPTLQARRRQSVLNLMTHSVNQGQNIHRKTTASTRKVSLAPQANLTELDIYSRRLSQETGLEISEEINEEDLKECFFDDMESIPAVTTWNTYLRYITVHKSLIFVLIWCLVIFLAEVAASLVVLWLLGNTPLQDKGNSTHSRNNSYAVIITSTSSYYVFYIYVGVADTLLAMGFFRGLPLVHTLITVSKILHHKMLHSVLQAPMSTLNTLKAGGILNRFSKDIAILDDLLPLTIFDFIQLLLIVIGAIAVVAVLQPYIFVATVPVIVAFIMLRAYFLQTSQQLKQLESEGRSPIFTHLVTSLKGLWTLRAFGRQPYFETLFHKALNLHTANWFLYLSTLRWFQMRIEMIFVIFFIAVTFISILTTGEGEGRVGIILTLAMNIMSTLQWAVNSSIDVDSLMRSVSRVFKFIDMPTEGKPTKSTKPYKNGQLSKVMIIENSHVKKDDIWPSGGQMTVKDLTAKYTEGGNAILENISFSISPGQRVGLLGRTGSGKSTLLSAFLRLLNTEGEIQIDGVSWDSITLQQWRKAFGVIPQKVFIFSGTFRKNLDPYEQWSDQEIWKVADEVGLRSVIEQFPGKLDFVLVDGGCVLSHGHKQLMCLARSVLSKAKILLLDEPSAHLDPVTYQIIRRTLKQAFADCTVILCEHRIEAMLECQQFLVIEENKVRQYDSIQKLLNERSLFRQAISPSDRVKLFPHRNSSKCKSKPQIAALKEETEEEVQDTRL
row,SMILES,EC50
1,CN(C)c1ccc(Cl)cc1Nc1nc2c(s1)CCCc1nc(NC(=O)C(C)(C)C)sc1-2,6.9 µM
2,COc1ccc(Cl)cc1Nc1nc2c(s1)CCCCc1nc(NC(=O)c3ccno3)sc1-2,6.6 µM
3,COc1ccc(Cl)cc1Nc1nc2c(s1)CCCc1nc(N)sc1-2,11 µM
4,COC(=O)CCC(=O)Nc1nc2c(s1)-c1nc(Nc3cc(Cl)ccc3OC)sc1CCC2,8.8 µM
5,COC(=O)CCC(=O)Nc1nc2c(s1)-c1nc(Nc3cc(Cl)ccc3OC)sc1CCCC2,8.3 µM
6,COc1ccc(Cl)cc1Nc1nc2c(s1)CCCc1nc(NC(=O)C3CC3)sc1-2,8.9 µM
7,Cc1cccnc1Nc1nc2c(s1)CCCc1nc(NC(=O)C(C)(C)C)sc1-2,7.2 µM
8,COc1ccc(Cl)cc1Nc1nc2c(s1)CCCCc1nc(N)sc1-2,9.2 µM
9,CCC(C)C(=O)Nc1nc2c(s1)-c1nc(Nc3cc(Cl)ccc3OC)sc1CCC2 (stereo not drawn),6.6 µM
10,COc1ccc(Cl)cc1Nc1nc2c(s1)CCCCc1nc(NC(=O)C(C)C)sc1-2,8.7 µM

# These reach a lower EC50. Values come first.
row,EC50,SMILES
1,2.2 µM,CN(C)c1cccc(Nc2nc3c(s2)CCCc2nc(NC(=O)C(C)(C)C)sc2-3)c1
2,4.1 µM,COc1ccc(Cl)cc1Nc1nc2c(s1)CCCCc1nc(NC(=O)C(C)(C)C)sc1-2
3,2.9 µM,CCC(C)C(=O)Nc1nc2c(s1)-c1nc(Nc3cc(Cl)ccc3OC)sc1CCCC2 (stereo not drawn)
4,0.9 µM,COc1ccc([N+](=O)[O-])cc1Nc1nc2c(s1)CCCCc1nc(NC(=O)C(C)(C)C)sc1-2
5,4.8 µM,COc1ccc(Cl)cc1Nc1nc2c(s1)CCCc1nc(NC(=O)c3ccno3)sc1-2
6,5.2 µM,CN(C)c1cccc(Nc2nc3c(s2)CCCCc2nc(NC(=O)C(C)(C)C)sc2-3)c1
7,4.5 µM,COc1ccc(Cl)cc1Nc1nc2c(s1)CCCCc1nc(NC(=O)C3CC3)sc1-2
8,2.3 µM,COc1ccc(Cl)cc1Nc1nc2c(s1)CCCc1nc(NC(=O)C(C)(C)C)sc1-2
9,6 µM,COc1ccc(Cl)cc1Nc1nc(-c2sc(NC(=O)c3ccccc3)nc2C)cs1
10,3.6 µM,COc1ccc([N+](=O)[O-])cc1Nc1nc2c(s1)CCCc1nc(NC(=O)C(C)(C)C)sc1-2
11,5.8 µM,COc1ccc(Cl)cc1Nc1nc2c(s1)CCCc1nc(NC(=O)C(C)C)sc1-2
12,5.2 µM,Cc1cccnc1Nc1nc2c(s1)CCCCc1nc(NC(=O)C(C)(C)C)sc1-2
13,2.1 µM,CN(C)c1ccc(Cl)cc1Nc1nc2c(s1)CCCCc1nc(NC(=O)C(C)(C)C)sc1-2
